pIC50: −log10 of the molar value. “And” between values parts separate entries of the source, which are not always exact repeats. Equal entries are not always repeated. The source made the active and inactive calls. The rule behind the calls is not given here.
Tests used:
[1] = test system: Human immunodeficiency virus 1; experiment: Antiviral activity against HIV1 virus-like particles harboring wild type reverse transcriptase infected in human U2OS cells after 24 hrs by Renilla luciferase assay; type: functional, organism-based; details: for pIC50: read-out: IC50
In short: (§1)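 U2OS cells seeded 5 × 10^4 per well, infected next day with HIV-1 VLPs carrying wt or mutant RT at MOI 0.01 with polybrene 6 μg/mL plus compound; 1 h at 37 °C, washed, compound-containing media 24 h, then compound-free media 24 h. Lysate Gluc activity (Renilla luciferase reagent) normalised to protein.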

[2] = Cytotoxicity against human U2OS cells assessed as reduction of cell viability after 48 hrs; type: cell-based
In short: (§2)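 Impedance-based real-time viability: U2OS (3.5 × 10^3) or TZM-bl (8.5 × 10^3) cells seeded on electrode plates, compounds in DMSO added 24 h later (final DMSO 0.5%), cell index recorded over a further 48 h. CC50 = concentration lowering cell index by 50% relative to DMSO-only cells.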

[3] = test system: Human immunodeficiency virus 1; experiment: Antiviral activity against HIV1 virus-like particles harboring wild type reverse transcriptase infected in human U2OS cells assessed as remaining viral activity at 5 uM after 24 hrs by Renilla luciferase assay relative to control; type: functional; in short: as §1
[4] = molecular target: Human immunodeficiency virus type 1 reverse transcriptase (Human immunodeficiency virus 1) (UniProt Q72547); experiment: (§3) Inhibition of recombinant HIV1 reverse transcriptase using 234-nt long RNA/18-mer DNA oligonucleotide as template/primer assessed as remaining activity at 200 uM preincubated for 15 mins followed by incubation with template/primer for 40 mins by liquid scintillation counting in presence of alpha[P33]-dCTP relative to control
[5] = molecular target: Human immunodeficiency virus type 1 reverse transcriptase (Human immunodeficiency virus 1) (UniProt Q72547); experiment: as §3, with “50” for “200”
[6] = molecular target: Human immunodeficiency virus type 1 reverse transcriptase (Human immunodeficiency virus 1, UniProt Q72547); experiment: (§4) Inhibition of HIV1 reverse transcriptase using 234-nt long RNA/18-mer DNA oligonucleotide as template/primer preincubated for 15 mins followed by incubation with template/primer for 40 mins by liquid scintillation counting in presence of alpha[P33]-dCTP; details: for pIC50: read-out: IC50
[7] = (§5) Cytotoxicity against human U2OS cells assessed as cell viability at 50 uM after 48 hrs relative to control; type: cell-based; details: U2OS cells, read-out: Activity
In short: (§6)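 U2OS cells seeded at 3.5 × 10^3 on electrode plates; after 24 h compound added at a single concentration (final DMSO 0.5%) and impedance cell index followed for 48 h. Graded against DMSO-treated cells: >50% reduction toxic, 20-50% moderately toxic, ≤20% non-toxic.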

U2OS [8] = experiment: as §5; type: cell-based; details: u2os, 48 h, 50 µM; in short: as §6
[9] = (§7) Cytotoxicity against human U2OS cells assessed as cell viability at 5 uM after 48 hrs relative to control; type: cell-based; details: U2OS cells, read-out: Activity; in short: as §6
U2OS [10] = experiment: as §7; type: cell-based; details: u2os, 48 h, 5 µM; in short: as §6
[11] = test system: Human immunodeficiency virus 1; experiment: Antiviral activity against HIV1 virus-like particles harboring wild type reverse transcriptase infected in human U2OS cells assessed as remaining viral activity at 50 uM after 24 hrs by Renilla luciferase assay relative to control; type: functional; in short: as §1
[12] = Cytotoxicity against human TZM-bl cells assessed as reduction of cell viability after 48 hrs; type: cell-based; in short: as §2
[13] = test system: Human immunodeficiency virus 1; experiment: Antiviral activity against HIV1 virion infected in human TZM-bl cells after 48 hrs by firefly luciferase assay; type: functional, organism-based; details: for pIC50: Human immunodeficiency virus 1, TZM-bl, 48 h, read-out: IC50
In short: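 TZM-bl cells (LTR-driven firefly luciferase), 5 × 10^4 per well, infected next day with ACH-2-derived HIV-1 stock (PMA-induced; 30 ng p24 per well) plus compound for 2 h at 37 °C; medium then replaced with compound-containing medium for 48 h.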

[14] = test system: Human immunodeficiency virus 1; experiment: Potency index, ratio of nevirapine IC50 to compound IC50 for HIV1 virus-like particles infected in human U2OS cells; type: functional
[15] = molecular target: Human immunodeficiency virus type 1 reverse transcriptase (Human immunodeficiency virus 1) (UniProt Q72547); experiment: as §4
[16] = test system: Human immunodeficiency virus 1; experiment: Antiviral activity against HIV1 virus-like particles harboring reverse transcriptase K103N mutant infected in human U2OS cells after 24 hrs by Renilla luciferase assay; type: functional, organism-based; in short: as §1
[17] = test system: Human immunodeficiency virus 1; experiment: Antiviral activity against HIV1 virus-like particles harboring reverse transcriptase Y181C mutant infected in human U2OS cells after 24 hrs by Renilla luciferase assay; type: functional, organism-based; in short: as §1
[18] = test system: Human immunodeficiency virus 1; experiment: Antiviral activity against HIV1 virus-like particles harboring reverse transcriptase K103N/Y181C double mutant infected in human U2OS cells after 24 hrs by Renilla luciferase assay; type: functional, organism-based; in short: as §1
[19] = Selectivity index, ratio of CC50 for human U2OS cells to IC50 for HIV1 virus-like particles infected in U2OS cells; type: functional
[20] = Selectivity index, ratio of CC50 for human TZM-bl cells to IC50 for HIV1 virion […]; type: functional
[21] = test system: Human immunodeficiency virus 1; experiment: Selectivity ratio of IC50 for HIV1 virus-like particles harboring reverse transcriptase K103N/Y181C double mutant to IC50 for HIV1 virus-like particles harboring wild type reverse transcriptase; type: functional
[22] = Human immunodeficiency virus 1, U2OS, 24 h

Compound	pIC50 [1, 22]	CC50 at 48 h [2] [µM]	Activity [4]	Activity [5]	pIC50 [6]	viability at 48 h, 50 µM [7] [%]	Activity [11] [%]	also measured
CNc1nc(Nc2ccc(C)cc2)nc(Nc2ccc(C)cc2)n1	< 5.30	> 5	79% and 82%	85% and 86%	< 3.70	46		Activity [3]: 84% and 80%; Activity (U2OS [8]): 40%; viability at 48 h, 5 µM [9]: 96%; Activity (U2OS [10]): 91%
Cc1ccc(Nc2nc(NCC3CCCO3)nc(Nc3ccc(C)cc3)n2)cc1 (stereo in doubt; 8(n.p)) [listing 1 of 2 here]			53%	59%				
Cc1ccc(Nc2nc(NCC3CCCO3)nc(Nc3ccc(C)cc3)n2)cc1 (single isomer, unassigned; isomer 1)								pIC50 ([1]; u2os): 4.74
Cc1ccc(Nc2nc(N)nc(COC(=O)c3cnc4ccccc4n3)n2)cc1	< 4.30	> 50	54%	82%	< 3.70	103	75	
Cc1ccnc2c1NC(=O)c1cccnc1N2C1CC1 [NEVIRAPINE]		> 100	9%	13.7%				CC50 at 48 h [12]: > 100 µM; Activity [3]: 0.5%; pIC50 [13]: 7.59; Activity (U2OS [8]): Non-toxic; Activity (U2OS [10]): Non-toxic
CCOC(=O)c1[nH]c2ccc(F)cc2c1NC(=O)NC1CCCCC1	< 4.30	> 50	42%	81%	< 4.30	103	84	
CCCn1c(NCCN(CC)CC)nc2c1c(=O)[nH]c(=O)n2C	< 4.30	> 50	103%	89%	< 3.70	101	128	
Cc1ccc(Nc2nc(COc3ccc(Cl)cc3)nc(=N)[nH]2)cc1	< 4.30	> 50	86%	79%	< 3.70	76	82	Activity [3]: 125%; viability at 48 h, 5 µM [9]: 93%
Cc1ccc(Nc2nc(NCC3CCCO3)nc(Nc3ccc(C)cc3)n2)cc1 (stereo in doubt; 8)		> 50						pIC50 ([1]; u2os): 4.80; IC50 [6]: Not Active; IC50 ([13]; tzm-bl): Not Active; Ratio IC50 [14]: 10
Cc1c(CCC(=O)NCC(=O)NCC(=O)O)c(=O)oc2c(C)c(O)ccc12	< 4.30	> 50	93%	92%	< 3.70	99	94	
Cc1ccc(Nc2nc(NCC3CCCO3)nc(Nc3ccc(C)cc3)n2)cc1 (stereo in doubt; 8(n.p)) [listing 2 of 2 here]					3.98	66	5.2	pIC50 ([1]; u2os): 6.48; Activity [3]: 20%; viability at 48 h, 5 µM [9]: 90%
Cc1ccc(Nc2nc(Nc3ccc(C)cc3)nc(Nc3ccc(C)cc3)n2)cc1		> 50						IC50 ([1]; u2os): Not Active; CC50 at 48 h [12]: > 50 µM
Nc1c(NCCO)cc(Nc2ccccc2)c2c1C(=O)c1ccccc1C2=O	< 5.30	> 5	66%	90%	< 3.70	42		Activity [3]: 111%; viability at 48 h, 5 µM [9]: 99%
Cc1ccccc1Nc1nc(Cn2ccc(C(F)(F)F)cc2=O)nc(=N)[nH]1	< 4.30	> 50	89%	88%	< 3.70	105	101	
O=C1NC(=S)N(CCC2=CCCCC2)C(=O)/C1=C\NCCO	< 4.30	> 50	78%	92%	< 3.70	98	54	
Cc1ccc(Nc2nc(N)nc(Nc3ccc(C)cc3)n2)cc1	5.60	42.2			3.94			CC50 at 48 h [12]: 57 µM; inhibition [15]: Dose-dependent effect; pIC50 [13]: 5.25; Activity [16]: inactive; Activity [17]: inactive; Activity [18]: inactive; Ratio CC50/IC50 [19]: 17; Ratio CC50/IC50 [20]: 10
Cc1ccc2[nH]c(=O)c(CN(CCCO)C(=S)NC[C@@H]3CCCO3)cc2c1	< 4.30	> 50	108%	98%	< 3.70	108	68	
Cc1ccc(Nc2nc(NCC3CCCO3)nc(NCC3CCCO3)n2)cc1 (stereo not drawn)		> 50						IC50 ([1]; u2os): Not Active; CC50 at 48 h [12]: > 50 µM
COc1ccc(Nc2nc(Nc3ccc(OC)cc3)nc(NC3CCCC3)n2)cc1	< 5.30	> 50	98%	94%	< 3.70	67	30	Activity [3]: 94%; viability at 48 h, 5 µM [9]: 87%
c1coc(CNc2nc(NCc3ccco3)c3nc(NCc4ccco4)[nH]c3n2)c1	< 4.30	> 50	102%	92%	< 3.70	116	104	
Cc1ccc(Nc2nc(NCC3CCCO3)nc(Nc3ccc(C)cc3)n2)cc1 (single isomer, unassigned; isomer 2)								pIC50 ([1]; u2os): 4.49; CC50 at 48 h [12]: > 50 µM
Cc1ccccc1Nc1nc(N)nc(CN(C)Cc2ccc(F)cc2)n1	< 4.30	> 50	89%	103%	< 3.70	84	53	Activity [3]: 151%; viability at 48 h, 5 µM [9]: 96%
Cc1ccc(Nc2nc(O)nc(Nc3ccc(C)cc3)n2)cc1	7.17	> 12.5			4.26			CC50 at 48 h [12]: > 12.5 µM; pIC50 [13]: 6.80; Activity [16]: inactive; Activity [17]: inactive; pIC50 ([18]; Human immunodeficiency virus 1, U2OS): 5.10; Ratio IC50 [21]: >100
Nc1nc(COC(=O)c2c[nH]c3ccccc23)nc(Cc2ccc(F)cc2)n1	< 4.30	> 50	87%	86%	< 3.70	101	118	

Source: ChEMBL document CHEMBL3784952, “Design, discovery, modelling, synthesis, and biological evaluation of novel and small, low toxicity s-triazine derivatives as HIV-1 non-nucleoside reverse transcriptase inhibitors” (Bioorg Med Chem, 2016)
